Measurements taken from ChEMBL document CHEMBL1142665, “Synthesis and cytotoxic evaluation of novel spirohydantoin derivatives of the dihydrothieno[2,3-b]naphtho-4,9-dione system” (J Med Chem, 2005).

What was measured:
[1] = system: SW-620; assay: Inhibitory concentration against SW 620 human colon carcinoma cell line; assay type: functional, cell-based
How it was run: (§1)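 Monolayer cultures in RPMI-1640 with 10% FBS; sensitive lines from ATCC, drug-resistant sublines from Istituto Tumori of Milan. Cells seeded at about 10% confluency and allowed 24 h to attach and recover. Exposed to varying drug concentrations for 24 h at 37 °C under 5% CO2, washed, then grown 48 h drug-free. Vehicle-matched controls. SRB read-out as %T/C. IC50 taken from dose/effect curve. Triplicate wells, mean of ≥3 independent experiments.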

[2] = system: MCF7; assay: Inhibitory concentration against MCF-7 human breast carcinoma cell line; assay type: functional, cell-based; how it was run: as §1
[3] = system: A2780; assay: Inhibitory concentration against A2780 ovarian carcinoma cell line; assay type: functional, cell-based; conditions: Homo sapiens; how it was run: as §1
[4] = system: A2780cisR; assay: Inhibitory concentration against A2780 ovarian carcinoma resistant to cisplatin; assay type: functional, cell-based; conditions: Homo sapiens; how it was run: as §1
[5] = system: LoVo; assay: Inhibitory concentration against LoVo colon carcinoma cell line; assay type: functional, cell-based; conditions: Homo sapiens; how it was run: as §1
[6] = system: MCF7; assay: Inhibitory concentration against MCF-7 human breast carcinoma resistant to doxorubicin; assay type: functional, cell-based; how it was run: as §1
[7] = system: HEp-2; assay: Inhibitory concentration against Hep-2 epidermal carcinoma cell line; assay type: functional, cell-based; conditions: Homo sapiens; how it was run: as §1
[8] = Inhibitory concentration against MeVo melanoma cell line; assay type: functional, Homo sapiens; how it was run: as §1
[9] = system: A549; assay: Inhibitory concentration against A549 lung carcinoma cell line; assay type: functional, cell-based; conditions: Homo sapiens; how it was run: as §1
[10] = system: A2780; assay: Inhibitory concentration against A2780 ovarian carcinoma resistant to doxorubicin; assay type: functional, cell-based; conditions: Homo sapiens; how it was run: as §1
[11] = system: NCI-H460; assay: Inhibitory concentration against NCI-H460 lung carcinoma cell line; assay type: functional, cell-based; conditions: Homo sapiens; how it was run: as §1
[12] = system: KB; assay: Inhibitory concentration against KB epidermal carcinoma cell line; assay type: functional, cell-based; conditions: Homo sapiens; how it was run: as §1

IC50 ([1]; Homo sapiens, SW-620)	IC50 ([2]; Homo sapiens, MCF7)	Structure (SMILES)	also measured
379 nM	104 nM	CCCN1C(=O)NC2(CSC3=C2C(=O)c2ccccc2C3=O)C1=O (configuration not stated)	
203 nM	116 nM	CCN1C(=O)NC2(CSC3=C2C(=O)c2ccccc2C3=O)C1=O (configuration not stated)	
54 nM	26 nM	CCN(CC)CCCN1C(=O)NC2(CSC3=C2C(=O)c2ccccc2C3=O)C1=O (configuration not stated)	
740 nM	178 nM	CCCCN1C(=O)NC2(CSC3=C2C(=O)c2ccccc2C3=O)C1=O (configuration not stated)	
50 nM	21 nM	CCN(CC)CCN1C(=O)NC2(CSC3=C2C(=O)c2ccccc2C3=O)C1=O (configuration not stated)	
68 nM	35 nM	NCCCCN1C(=O)NC2(CSC3=C2C(=O)c2ccccc2C3=O)C1=O (configuration not stated)	
52 nM	25 nM	NCCCN1C(=O)NC2(CSC3=C2C(=O)c2ccccc2C3=O)C1=O (configuration not stated)	
108 nM	23 nM	CN1C(=O)NC2(CSC3=C2C(=O)c2ccccc2C3=O)C1=O (configuration not stated)	
198 nM	69 nM	O=C1C2=C(C(=O)c3ccccc31)C1(CS2)NC(=O)N(CCO)C1=O (configuration not stated)	
562 nM	178 nM	CCC(C)N1C(=O)NC2(CSC3=C2C(=O)c2ccccc2C3=O)C1=O (configuration not stated)	
119 nM	40 nM	O=C1C2=C(C(=O)c3ccccc31)C1(CS2)NC(=O)N(CCCO)C1=O (configuration not stated)	
57 nM	32 nM	CN(C)CCN1C(=O)NC2(CSC3=C2C(=O)c2ccccc2C3=O)C1=O (configuration not stated)	
900 nM	331 nM	CC(C)(C)N1C(=O)NC2(CSC3=C2C(=O)c2ccccc2C3=O)C1=O (configuration not stated)	
		CN(C)CCCN1C(=O)NC2(CSC3=C2C(=O)c2ccccc2C3=O)C1=O (single isomer, unassigned; (+))	IC50 ([1]; sw-620): 60 nM
		NCCN1C(=O)NC2(CSC3=C2C(=O)c2ccccc2C3=O)C1=O (single isomer, unassigned; (+))	IC50 ([1]; sw-620): 34 nM; IC50 ([2]; mcf7): 20 nM
35 nM	22 nM	NCCN1C(=O)NC2(CSC3=C2C(=O)c2ccccc2C3=O)C1=O (stereo in doubt; 11)	
58 nM	19 nM	CN(C)CCCN1C(=O)NC2(CSC3=C2C(=O)c2ccccc2C3=O)C1=O (stereo in doubt; 15)	IC50 [3]: 68 nM; IC50 [4]: 110 nM; IC50 [5]: 230 nM; IC50 [6]: 173 nM; IC50 [7]: 170 nM; IC50 [8]: 250 nM; IC50 [9]: 110 nM; IC50 [10]: 130 nM; IC50 [11]: 260 nM; IC50 [12]: 100 nM
		NCCN1C(=O)NC2(CSC3=C2C(=O)c2ccccc2C3=O)C1=O (stereo in doubt; (-)-11)	IC50 ([1]; sw-620): 47 nM; IC50 ([2]; mcf7): 31 nM
		CN(C)CCCN1C(=O)NC2(CSC3=C2C(=O)c2ccccc2C3=O)C1=O (stereo in doubt; (-)-15)	IC50 ([1]; sw-620): 65 nM; IC50 ([2]; mcf7): 27 nM
178 nM		COc1cccc2c1C(=O)c1c(O)c3c(c(O)c1C2=O)C[C@@](O)(C(=O)CO)C[C@@H]3O[C@H]1C[C@H](N)[C@H](O)[C@H](C)O1 [DOXORUBICIN]	IC50 [3]: 7 nM; IC50 [4]: 6 nM; IC50 [5]: 33 nM; IC50 [7]: 59 nM; IC50 [8]: 820 nM; IC50 [9]: 64 nM; IC50 [10]: 290 nM; IC50 [11]: 10 nM; IC50 [12]: 21 nM
